According to the RNAGym collection of RNA variant scans (doi:10.1101/gad.245936.114):
Fewer inactive variants are shown than the library holds.

B1: tRNA (parent)
chain: CUCUCGGUAGCCAAGUUGGUUUAAGGCGCAAGACUUUAAUUUAUCACUACGAAAUCUUGAGAUCGGGCGUUCGACUCGCCCCCGGGAGAUUUUUUCCUCGAGCAA

Variants of: B1
Assay: nonsense suppression (GFP-seq) (ratio to wild type); higher = more function; SUP4oc tRNA, yeast GFP reporter sort-seq
How it was run: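 Yeast were grown in raffinose/galactose medium with 80 mg/L adenine, each strain bearing a genome-integrated ochre-suppressor tRNA variant from a ~3% random-mutation library, a galactose-driven GFP ochre reporter, and RFP. After sorting into GFP/RFP bins, every bin was sequenced on an Illumina platform at phred ≥30. The GFPSEQ value, a measure of nonsense suppression, is the weighted bin median GFP/RFP relative to the unmutated parent tRNA, using each variant's estimated cell share per bin as the weight. Only variants with ≥100 reads and ≥30 cells were included.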

Variant | nonsense suppression
C12U U21A A31G | 0.214
U55C C77A | 0.0479
U55C C75G | 1.16
C1A G26C | ≤ 0.026
C56A U71A | ≤ 0.026
C1A G18C | ≤ 0.026
U4A U21A G66U | ≤ 0.026
A62G C75G | 0.205
A62G C75A | 0.219
C27U | 0.183
U20A G28C | 0.182
A13C C68U | 0.836
A54C U71G | ≤ 0.026
A23U G32C U57C C81A | ≤ 0.026
A13C U17G | 0.958
G78A | 0.775
U8C G84U | ≤ 0.026
U63C C75U | 1.1
C1U C3A U8A U17C | ≤ 0.026
C11G A24G A74G | ≤ 0.026
A9U U57G C77A G85A | ≤ 0.026
A13G U21G C77G | ≤ 0.026
A13C U21C | 1.17
G59U A89G | ≤ 0.026

Variant | nonsense suppression
A33G C75U | 0.275
A31U U63G | 0.0763
U20C A24C | 0.249
C12U U76G | 0.0906
C12U U76C | 0.818
U57C A60U | 0.0266
A24U A30G | 0.148
G85A | 0.982
A13U C72G | 0.032
C64U U71G | ≤ 0.026
A9G A30G | 0.466
C3U U76C | 0.17
U4C C12G C64G G66C | ≤ 0.026
C12U A13G | 0.153
A30G A54C | 0.077
A13C A23G A31U | ≤ 0.026
A60U | 0.984
U21A A54C G61A | 0.215
U17C U20G | 1.25
U17A A24U | 0.2
C5U A23G | 0.0405
C5U G61A | 0.0314
U21G A60G | 0.0299
G28A | 0.975

Variant | nonsense suppression
U16G U21C | 0.905
U21G A30G A89G | ≤ 0.026
A9G A31G | 0.259
U17G G19U | 1.05
U8A A13G | ≤ 0.026
A62G C83A | ≤ 0.026
A24G U70G | ≤ 0.026
G6U U20A C83G | 0.186
C11U G19A G25A C29U G59A | ≤ 0.026
G32U U70C | ≤ 0.026
A13U C64U | 0.0285
A13G G85A | 0.214
A30C A60U U63A G69C | ≤ 0.026
G10C C27G G73C | ≤ 0.026
U2G G10C G15U C29U A31U | ≤ 0.026
A23G G61C | 0.113
U16G A54U | 1.18
G28C G78A | 0.0288
U16C C68U | 1.03
C1A A23C C77A | ≤ 0.026
A24U U35A | ≤ 0.026
G61A C72A | 0.0325
U20G U63G | 0.495
U4A C5G G59A | ≤ 0.026

Variant | nonsense suppression
C3U C75U | 0.539
A14C C68G | ≤ 0.026
U22G A54U G88U | ≤ 0.026
A62U G67U G69U | ≤ 0.026
C27G U57C U58G G66A C68G | ≤ 0.026
G26C U57A A89C | ≤ 0.026
A13C C29U | 0.806
U17A A33G | 0.104
A9U C12U | 0.29
U17C U63C | 1.18
U17C U63G | 0.804
A23C G59C G61C | ≤ 0.026
A23C G59C G61A | ≤ 0.026
U4C G15A U21A | 0.214
A31G U63C | 0.333
C5G U55C U70C | ≤ 0.026
G65A G78A | 0.0493
G78A A87U | 0.032
G6A A62U | ≤ 0.026
U20C G86C | ≤ 0.026
A31G C79U | 0.77
G59U A62C A89G | ≤ 0.026
C29U C72U | 0.101
A13U C83U | 0.157

Variant | nonsense suppression
A9G C72U | 0.0591
U22A U76A | 0.0747
C3G A14U G18U | ≤ 0.026
A24C U70A | ≤ 0.026
A9U G73A | 0.0814
A30U U55C A87C A89U | 0.0456
G28C G84C | 0.239
C27A U55A G85A | ≤ 0.026
G15U U16A G59C G66C U70A C82G | ≤ 0.026
U21C A31G | 1
U21G A33U U57C U58A A89G | ≤ 0.026
A14C U21G A23C G69A U70A | ≤ 0.026
U20A G73C | 0.0366
C5A A23C A31G G61A | ≤ 0.026
A54C G69C C75U U76G G85C | ≤ 0.026
G65C U76A | ≤ 0.026
G10U G32C | ≤ 0.026
U22C G59C | ≤ 0.026
A14C G59A U70G | ≤ 0.026
C34U A54C C56G G73A G88C | ≤ 0.026
U21A G65C U71A G78U | ≤ 0.026
G6A A23G G25C U63C C80G | ≤ 0.026
A13C A14U | 0.206
A24C A87G | 0.479

Variant | nonsense suppression
C12U U70A | 0.048
G6A U55A | ≤ 0.026
C12A G61C G66C | ≤ 0.026
A14G U17A G59U | ≤ 0.026
A60C A62C A87G | ≤ 0.026
G25U G61A G67U | ≤ 0.026
U21G G73U | 0.026
C5U A87G | 0.0561
U20G U55C | 0.849
C3A U20G G28U U57C G61C A74U G78C C79A | ≤ 0.026
G86U | ≤ 0.026
A23G A54U | 0.0263
C11U A62G U63A | ≤ 0.026
G10U C27A G85A | 0.159
U4G U57G | 0.0369
G73A G84C | 0.361
G15C C27G A31C | ≤ 0.026
U20C U76C | 0.228
G19U A23U C34A U63G | ≤ 0.026
A9C U20G G61U C68U | ≤ 0.026
U17G A31G | 1.15
A54U G65A | 0.0335
C82A G84U | ≤ 0.026
A23U C34U U35G | ≤ 0.026

Variant | nonsense suppression
U4C C83U | 1.17
U17C U55C G59A G66C | ≤ 0.026
A74C C79U | 0.037
G28C G61C | 0.386
A54U C64U | 0.0513
U4A G61U | 0.194
C27A C29A U71C C79U | ≤ 0.026
C11U A33G A74C C83A | ≤ 0.026
G78A G85U | 0.0673
U22C A31G A74C | ≤ 0.026
U21A C29A C79U | ≤ 0.026
A33C U71G G86A | ≤ 0.026
G25A C29A G84C | 0.027
A31G | 1.08
A13U G69A | 0.072
A9G U71C | 0.0266
C1U A14G A31G U58G | ≤ 0.026
G19C U71C | ≤ 0.026
A60G U71C | 0.0362
U20C C56G | ≤ 0.026
A54C G65U | 0.0425
G78A G84A | 0.459
C5U A13G A14C | ≤ 0.026
